# ChEMBL document CHEMBL5113379, “4-Oxooctahydroquinoline-1(2H)-carboxamides as hepatitis B virus (HBV) capsid core protein assembly modulators” (Bioorg Med Chem Lett, 2022)
# pEC50: −log10 of the molar value. The source made the active and inactive calls. The rule behind the calls is not given here.
# Legend:
# Hepatitis B virus = experiment: Antiviral activity against HBV infected in mouse AML12HBV10 cells assessed as reduction in viral replication incubated for 48 hrs and measured by [alpha-32P]UTP-labeled radio-probe based dot blot hybridization assay; assay type: functional, organism-based
# Outline: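 The test used the stable HBV line AML12HBV10, derived from immortalized mouse hepatocytes (AML12). HBV replication was measured by dot blot hybridization and EC50 was determined.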
# [1] = Cytotoxicity against mouse […] measured by MTT assay; assay type: toxicity, cell-based, AML12HBV10; details: aml12hbv10
# Outline: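 Cytotoxicity was measured by MTT assay in the stable HBV line AML12HBV10, derived from immortalized mouse hepatocytes (AML12), and CC50 was determined.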
# [2] = Metabolic stability in human liver microsomes assessed as half-life; assay type: ADME, Microsome; details: microsomes
# [3] = Metabolic stability in mouse liver microsomes assessed as half-life; assay type: ADME, Microsome; details: microsomes
# HepDES19 [4] = experiment: Antiviral activity against HBV infected in human HepDES19 cells assessed reduction of amounts of encapsidated pgRNA 5 uM […] by northern blot hybridization assay; assay type: functional, cell-based
# Outline: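 In tet-inducible HepDES19 cells, pgRNA transcription was induced by tetracycline removal; tet-maintained cells were the negative control. Treatment with DMSO or compound at 2 or 5 μM began 24 h after tet removal and lasted 6 days. Encapsidated pgRNA was detected by Northern blot hybridization, with ribosomal RNA as loading control.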
# HepDES19 [5] = experiment: Antiviral activity against HBV infected in human HepDES19 cells assessed as reduction of capsid associated HBV DNA 5 uM measured by agarose gel electrophoresis-based particle gel assay; assay type: functional, cell-based
# Outline: (§1)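 HepDES19 cells were kept with tetracycline to block pgRNA transcription (negative control) or without it to induce pgRNA transcription and HBV DNA replication. Compounds (1, 2 or 5 μM) or DMSO were added starting 24 h after tet removal and kept for 6 days.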
# HepDES19 [6] = experiment: Antiviral activity against HBV infected in human HepDES19 cells assessed as reduction of capsid associated HBV DNA 1 uM measured by agarose gel electrophoresis-based particle gel assay; assay type: functional, cell-based; outline: as §1
# [7] = Hepatitis B virus, AML12HBV10, 48 h
Compound,pEC50 (Hepatitis B virus; [7]),CC50 [1] [µM],other results
O=C(Nc1ccc(F)c(Cl)c1)c1cccc2c1OCCC2,6.12,> 12.5,–
O=C(Nc1ccc(F)c(Cl)c1)c1cccc2c1OCCO2,6.70,> 50,t1/2 [2]: 1.7 min; t1/2 [3]: 6.6 min
O=C(Nc1cc(F)c(F)c(F)c1)c1cccc2c1OCCO2,6.55,> 100,–
O=C1CCN(C(=O)Nc2ccc(F)c(Cl)c2)C2CCCCC12 (stereo in doubt; 61),–,–,Activity (HepDES19 [4]): Active; Activity (HepDES19 [5]): Active
C=C1[C@H](CO)[C@@H](O)C[C@@H]1n1cnc2c(=O)[nH]c(N)nc21,–,–,Activity (HepDES19 [6]): Active
O=C(Nc1ccc(O)c(Cl)c1)c1cccc2c1OCCO2,5.01,> 100,–
O=C(Nc1ccc(F)c(Cl)c1)c1cccc2nccnc12,5.62,> 12.5,–
O=C1CCN(C(=O)Nc2ccc(F)c(C(F)(F)F)c2)[C@@H]2CCCC[C@H]12,6.01,> 20,–
O=C1CCN(C(=O)Nc2ccc(F)c(Cl)c2)c2ccc(Cl)cc21,5.32,> 100,–
O=C(NC1CC(F)(F)C1)c1cccc2c1OCCO2,< 5.00,> 100,–
O=C(Nc1ccc(F)c(Cl)c1)N1CCS(=O)(=O)c2ccccc21,< 5.00,> 100,–
O=C1COc2cccc(C(=O)Nc3ccc(F)c(Cl)c3)c2N1,< 5.00,> 50,–
O=C1CCN(C(=O)Nc2ccc(F)c(Cl)c2)C2CCCCC12 (stereo in doubt; 60),–,–,pEC50 (Hepatitis B virus; aml12hbv10): 5.73; t1/2 [2]: 48 min; t1/2 [3]: 7 min
CCC(C)NS(=O)(=O)c1cc2c(c(C(=O)Nc3ccc(F)c(Cl)c3)c1)OCCO2 (stereo not given),5.79,> 33.3,t1/2 [2]: 37.4 min; t1/2 [3]: 16.4 min
O=C(Nc1ccc(F)c(Cl)c1)n1[nH]c(=O)c2ccccc21,< 5.00,> 100,–
O=C1CC(c2ccccc2)N(C(=O)Nc2ccc(F)c(Cl)c2)c2ccccc21 (stereo not given),5.54,> 50,–
O=C1CCC(C(=O)Nc2ccc(F)c(Cl)c2)c2ccccc21 (stereo not given),5.78,> 100,t1/2 [3]: 5.8 min
O=C1CCN(C(=O)Nc2ncc(F)c(Cl)n2)[C@@H]2CCCC[C@H]12,< 5.00,> 50,–
O=C1CCN(C(=O)Nc2cc(F)c(F)c(F)c2)[C@@H]2CCCC[C@H]12,5.62,> 100,–
O=C1CC2CCC(C1)N2C(=O)Nc1ccc(F)c(Cl)c1,< 5.00,> 100,–
O=C1CCN(C(=O)Nc2ccc(F)c(Cl)c2)C(Cc2ccccc2)C1 (stereo not given),5.29,> 20,–
O=C(Nc1ccc(N2CCOCC2)c(Cl)c1)c1cccc2c1OCCO2,< 5.00,> 25,–
O=C(CC1COCCO1)Nc1ccc(F)c(Cl)c1 (stereo not given),5.30,> 100,–
O=C(Nc1ccc2c(c1)OCO2)c1cccc2c1OCCO2,5.38,> 100,–
O=C1CCN(C(=O)Nc2cccc(Cl)c2)[C@@H]2CCCC[C@H]12,6.66,> 20,–
O=C(Nc1ccc(F)c(Cl)c1)N1CCOc2cccnc21,< 5.00,26.3,–
O=C(Nc1ccc(C(F)(F)F)c(Cl)c1)c1cccc2c1OCCO2,5.80,> 50,t1/2 [2]: 44.4 min; t1/2 [3]: 6.9 min
O=C(Nc1ccc(F)c(Cl)c1)N1CCOc2ccccc21,6.28,> 100,t1/2 [2]: 14.7 min; t1/2 [3]: < 4 min
